Measured values: ChEMBL document CHEMBL4043283, “Discovery and Preclinical Development of IIIM-290, an Orally Active Potent Cyclin-Dependent Kinase Inhibitor” (J Med Chem, 2018)
Calls of active or inactive are those of the source. No cut-off for these calls is given here.

Key:
[1] = target: CDK2/Cyclin A2 (Homo sapiens) (UniProt P24941+P20248); test: Inhibition of CDK2/cyclin A (unknown origin) at 0.5 uM using histone H1 as substrate after 30 mins in presence of [33P]-gamma-ATP by filter binding assay relative to control; format: protein-complex assay
[2] = target: CDK2/Cyclin A2 (Homo sapiens, UniProt P24941); test: Inhibition of CDK2/cyclin A (unknown origin) using histone H1 as substrate after 30 mins in presence of [33P]-gamma-ATP by filter binding assay; format: protein-complex assay
[3] = target: CDK1/Cyclin E (Homo sapiens, UniProt P06493); test: Inhibition of CDK1/cyclin E (unknown origin) after 30 mins in presence of [33P]-gamma-ATP by filter binding assay; format: protein-complex assay
[4] = target: CDK6/cyclin D3 (Homo sapiens, UniProt Q00534); test: Inhibition of CDK6/cyclin D3 (unknown origin) after 30 mins in presence of [33P]-gamma-ATP by filter binding assay; format: protein-complex assay
[5] = target: Cyclin-dependent kinase 7/ cyclin H (Homo sapiens, UniProt P50613); test: Inhibition of CDK7/cyclin H (unknown origin) after 30 mins in presence of [33P]-gamma-ATP by filter binding assay; format: protein-complex assay
[6] = target: Voltage-gated inwardly rectifying potassium channel KCNH2 (Homo sapiens, UniProt Q12809); test: Inhibition of [3H]-astemizole binding to human ERG expressed in HEK293 cell membranes by scintillation counting method
[7] = test system: MDA-MB-231; test: Growth inhibition of human MDA-MB-231 cells after 48 hrs by MTT assay; format: functional; settings: MDA-MB-231, 48 h
How it was run: (§1)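 Cancer cell lines sourced from the National Cancer Institute (USA). Cells kept in appropriate growth medium at 37 °C, 95% humidity, 5% CO2. Antiproliferation read by tetrazolium (MTT) assay. GI50 values were determined only for compounds selected after an initial single-concentration screen.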

[8] = Growth inhibition of human SW630 cells after 48 hrs by MTT assay; format: functional; settings: SW630, 48 h; how it was run: as §1
[9] = test system: LOX IMVI; test: Growth inhibition of human LOXIMVI cells after 48 hrs by MTT assay; format: functional; how it was run: as §1
[10] = test system: OVCAR-3; test: Growth inhibition of human OVCAR3 cells after 48 hrs by MTT assay; format: functional; settings: OVCAR-3, 48 h; how it was run: as §1
[11] = Growth inhibition of HGF after 48 hrs by MTT assay; format: cell-based; settings: human, HGF cells
[12] = Growth inhibition of human HEK293 cells after 48 hrs by MTT assay; format: cell-based
[13] = test system: MIA PaCa-2; test: Cell cycle arrest in human MIAPaCa2 cells assessed as accumulation at G1 phase at 1.5 uM after 24 hrs by propidium iodide staining-based flow cytometric method (reference value: 36%); format: functional
[14] = test system: MIA PaCa-2; test: Induction of apoptosis in human MIAPaCa2 cells assessed as formation of apoptotic bodies after 24 hrs by scanning electron microscopy; format: functional, cell-based
How it was run: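 Cells exposed to different compound concentrations for 24 h on coverslips, fixed in 2.5% glutaraldehyde in 0.1 M phosphate buffer pH 7.2 (4 °C, 24 h), postfixed in 1% OsO4 4 h, ethanol-dehydrated, critical-point dried with HMDS, gold-coated, imaged at 20 kV.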

[15] = test system: MIA PaCa-2; test: Disruption of mitochondrial membrane potential in human MIAPaCa2 cells by Rh123 dye-based assay; format: functional, cell-based
[16] = Chemical stability of compound in phosphate buffered saline at pH 7.4 assessed as parent compound remaining at 120 ug/ml after 24 hrs by HPLC method; format: physicochemical; settings: read-out: Stability
[17] = Chemical stability of compound in SIF at pH 6.8 assessed as parent compound remaining after 8 hrs by HPLC method; format: physicochemical; settings: read-out: Stability
[18] = Metabolic stability in mouse plasma assessed as parent compound remaining after 8 hrs by HPLC method; format: ADME, cell-free; settings: read-out: Stability
[19] = Protein binding in human plasma at 3 uM after 5 hrs by equilibrium dialysis method; format: ADME, cell-free; settings: read-out: PPB (converted)
[20] = target: serum albumin (Homo sapiens, UniProt P02768); test: Binding affinity to human serum albumin; format: ADME; settings: read-out: PB (converted)
[21] = test system: alpha-1 acid glycoprotein; test: Binding affinity to alpha-1 acid glycoprotein (unknown origin); format: ADME; settings: human, read-out: PB (converted)
[22] = target: Cytochrome P450 2D6 (Homo sapiens, UniProt P10635); test: Inhibition of human CYP2D6 using fluorogenic substrate preincubated with co-factor for 10 mins followed by enzyme-substrate addition by fluorometric method; format: ADME
How it was run: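 Cofactor plus test item or vehicle, in triplicate, preincubated 10 min at 37 °C; prewarmed enzyme–substrate mix added and incubated at 37 °C with shaking. Quench: acetonitrile (CYP2C19, CYP3A4) or 0.25 M Tris in 60% methanol (CYP2C9, CYP2D6). Metabolite fluorescence read; % inhibition computed against enzyme controls and enzyme-free blanks.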

[23] = Half life in mouse liver microsomes at 100 uM after 30 mins by LC-MS/MS analysis; format: ADME, microsome
How it was run: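 Parent loss followed over time to give half-life, with NADPH as cofactor for microsomal phase I metabolism.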

[24] = Intrinsic clearance in monkey liver microsomes assessed per mg of protein at 100 uM after 30 mins by LC-MS/MS analysis; format: ADME, Macaca mulatta, microsome; settings: rhesus monkey, read-out: CLH
[25] = test system: Liver; test: Intrinsic clearance in mouse liver S9 fraction assessed per mg of protein preincubated for 5 mins followed by NADPH addition measured after 30 mins by LC-MS/MS analysis; format: ADME, tissue-based; settings: s9, 0.5 h
[26] = test system: Liver; test: Intrinsic clearance in rat liver S9 fraction assessed per mg of protein preincubated for 5 mins followed by NADPH addition measured after 30 mins by LC-MS/MS analysis; format: ADME, tissue-based; settings: s9, 0.5 h
[27] = Elimination half life in BALB/c mouse at 10 mg/kg, po by LC-MS/MS analysis; format: ADME, organism-based; settings: in vivo, read-out: beta t1/2 (converted)
[28] = AUC (0 to infinity) in BALB/c mouse at 10 mg/kg, po by LC-MS/MS analysis; format: ADME, organism-based; design: dose 10 mg/kg, time infinity, route oral; settings: in vivo
[29] = Tmax in BALB/c mouse at 30 mg/kg, po by LC-MS/MS analysis; format: ADME, organism-based; settings: in vivo
[30] = Cmax in Sprague-Dawley rat at 10 mg/kg, po by LC-MS/MS analysis; format: ADME, organism-based; design: dose 10 mg/kg, route oral; settings: in vivo
[31] = test system: Ehrlich; test: Antitumor activity against Swiss mouse EAC allografted in Swiss albino mouse assessed as tumor growth inhibition at 100 mg/kg, po administered for 9 day measured on day 13 relative to control; format: functional; settings: read-out: TGI
[32] = test system: Mus musculus; test: Toxicity in CD1 nude mouse xenografted with human MIAPaCa2 cells assessed as mortality at 50 mg/kg, po qd administered on day 10 to 25 post tumor inoculation; format: organism-based; settings: in vivo
[33] = test system: Mus musculus; test: Toxicity in CD1 nude mouse xenografted with human MOLT4 cells assessed as mortality at 50 mg/kg, po qd administered on day 10 to 25 post tumor inoculation; format: organism-based; settings: in vivo
[34] = test system: Salmonella typhimurium; test: Mutagenicity in Salmonella typhimurium TA1535 at 50 ug/plate in presence of liver S9 fraction by Ames test; format: toxicity; settings: salmonella enterica subsp. enterica serovar typhimurium
[35] = test system: Salmonella typhimurium; test: Mutagenicity in Salmonella typhimurium TA1535 at 50 ug/plate in absence of liver S9 fraction by Ames test; format: toxicity; settings: salmonella enterica subsp. enterica serovar typhimurium
[36] = test system: Salmonella typhimurium; test: Mutagenicity in Salmonella typhimurium TA102 at 50 ug/plate in absence of liver S9 fraction by Ames test; format: toxicity; settings: salmonella enterica subsp. enterica serovar typhimurium

Sequence of Cytochrome P450 2D6 (P10635 whole entry): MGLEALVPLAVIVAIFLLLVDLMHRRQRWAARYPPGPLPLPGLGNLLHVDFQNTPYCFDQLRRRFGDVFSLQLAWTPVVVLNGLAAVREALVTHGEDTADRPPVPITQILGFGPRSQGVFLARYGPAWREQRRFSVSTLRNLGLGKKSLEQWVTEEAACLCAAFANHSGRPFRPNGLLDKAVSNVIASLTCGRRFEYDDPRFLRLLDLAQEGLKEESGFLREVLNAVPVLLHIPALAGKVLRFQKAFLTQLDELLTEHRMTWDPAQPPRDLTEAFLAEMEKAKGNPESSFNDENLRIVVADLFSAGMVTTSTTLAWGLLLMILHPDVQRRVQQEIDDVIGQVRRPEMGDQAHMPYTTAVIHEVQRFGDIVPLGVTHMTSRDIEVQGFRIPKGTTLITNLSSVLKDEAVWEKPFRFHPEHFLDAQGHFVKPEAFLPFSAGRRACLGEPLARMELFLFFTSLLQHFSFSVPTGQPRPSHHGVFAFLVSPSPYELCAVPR
Sequence of Cyclin-dependent kinase 7/ cyclin H (P51946 whole entry): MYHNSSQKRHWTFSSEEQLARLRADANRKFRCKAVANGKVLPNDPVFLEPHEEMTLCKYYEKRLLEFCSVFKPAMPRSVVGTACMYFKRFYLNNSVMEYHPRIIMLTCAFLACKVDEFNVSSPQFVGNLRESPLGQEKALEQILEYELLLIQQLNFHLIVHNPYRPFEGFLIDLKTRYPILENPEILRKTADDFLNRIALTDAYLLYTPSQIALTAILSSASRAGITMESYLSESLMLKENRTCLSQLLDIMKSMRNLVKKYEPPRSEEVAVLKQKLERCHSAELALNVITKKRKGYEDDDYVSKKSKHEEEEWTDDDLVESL
Sequence of Cyclin-dependent kinase 7/ cyclin H (P50613 whole entry): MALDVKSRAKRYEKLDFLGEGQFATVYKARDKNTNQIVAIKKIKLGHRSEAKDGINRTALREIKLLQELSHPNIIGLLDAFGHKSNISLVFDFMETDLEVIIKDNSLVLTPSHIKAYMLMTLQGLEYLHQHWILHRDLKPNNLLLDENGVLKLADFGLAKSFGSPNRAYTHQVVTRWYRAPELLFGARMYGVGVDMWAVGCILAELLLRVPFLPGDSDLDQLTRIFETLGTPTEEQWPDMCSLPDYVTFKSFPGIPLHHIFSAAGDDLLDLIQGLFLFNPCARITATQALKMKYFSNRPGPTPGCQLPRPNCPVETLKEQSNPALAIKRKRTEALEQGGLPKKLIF
Sequence of CDK6/cyclin D3 (P30281 whole entry): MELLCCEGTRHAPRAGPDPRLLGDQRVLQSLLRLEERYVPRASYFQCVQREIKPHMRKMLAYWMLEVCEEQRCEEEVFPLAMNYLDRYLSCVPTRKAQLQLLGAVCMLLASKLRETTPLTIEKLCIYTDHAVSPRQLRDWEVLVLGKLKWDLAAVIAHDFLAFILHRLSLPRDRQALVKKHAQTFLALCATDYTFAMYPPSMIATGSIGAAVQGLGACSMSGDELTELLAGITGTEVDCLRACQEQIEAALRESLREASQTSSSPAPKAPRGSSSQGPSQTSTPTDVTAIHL
Sequence of CDK6/cyclin D3 (Q00534 whole entry): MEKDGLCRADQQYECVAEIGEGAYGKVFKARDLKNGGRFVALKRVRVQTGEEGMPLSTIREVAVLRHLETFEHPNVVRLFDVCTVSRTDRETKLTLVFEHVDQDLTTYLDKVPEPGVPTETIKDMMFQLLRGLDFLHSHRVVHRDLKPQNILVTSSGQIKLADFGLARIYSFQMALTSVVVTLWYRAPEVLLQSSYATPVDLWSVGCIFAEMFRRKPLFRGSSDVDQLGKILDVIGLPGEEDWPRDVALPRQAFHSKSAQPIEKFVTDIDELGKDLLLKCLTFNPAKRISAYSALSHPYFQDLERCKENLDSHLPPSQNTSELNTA
Sequence of Voltage-gated inwardly rectifying potassium channel KCNH2 (Q12809 whole entry): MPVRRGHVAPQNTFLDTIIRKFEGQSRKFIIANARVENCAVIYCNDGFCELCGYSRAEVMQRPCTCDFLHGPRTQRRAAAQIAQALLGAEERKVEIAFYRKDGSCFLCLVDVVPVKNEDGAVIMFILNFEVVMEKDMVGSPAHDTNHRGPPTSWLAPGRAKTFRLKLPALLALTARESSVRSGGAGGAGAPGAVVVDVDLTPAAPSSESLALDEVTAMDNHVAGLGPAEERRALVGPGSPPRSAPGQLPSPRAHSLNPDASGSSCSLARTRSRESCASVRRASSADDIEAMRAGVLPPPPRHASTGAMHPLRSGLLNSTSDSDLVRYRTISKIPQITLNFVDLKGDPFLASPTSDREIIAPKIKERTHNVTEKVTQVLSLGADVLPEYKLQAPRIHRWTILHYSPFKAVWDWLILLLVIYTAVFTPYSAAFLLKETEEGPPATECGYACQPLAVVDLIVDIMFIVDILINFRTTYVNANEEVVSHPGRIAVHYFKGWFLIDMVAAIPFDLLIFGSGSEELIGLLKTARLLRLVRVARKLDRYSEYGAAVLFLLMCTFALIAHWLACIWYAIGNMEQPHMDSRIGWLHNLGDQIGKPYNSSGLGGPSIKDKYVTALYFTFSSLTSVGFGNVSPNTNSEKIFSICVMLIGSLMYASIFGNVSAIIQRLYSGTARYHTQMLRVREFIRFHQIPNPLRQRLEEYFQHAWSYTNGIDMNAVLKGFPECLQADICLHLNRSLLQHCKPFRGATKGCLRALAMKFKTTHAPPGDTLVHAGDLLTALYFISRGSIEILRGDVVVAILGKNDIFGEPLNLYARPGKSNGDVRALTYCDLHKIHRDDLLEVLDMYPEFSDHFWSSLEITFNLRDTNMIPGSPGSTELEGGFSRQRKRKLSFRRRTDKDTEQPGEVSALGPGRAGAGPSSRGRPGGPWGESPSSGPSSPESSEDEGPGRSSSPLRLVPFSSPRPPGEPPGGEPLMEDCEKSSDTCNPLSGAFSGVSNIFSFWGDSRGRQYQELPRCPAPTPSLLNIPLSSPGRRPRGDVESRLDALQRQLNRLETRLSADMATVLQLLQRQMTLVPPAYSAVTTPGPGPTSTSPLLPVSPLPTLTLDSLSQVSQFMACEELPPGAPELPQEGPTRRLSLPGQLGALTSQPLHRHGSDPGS
Sequence of CDK1/Cyclin E (P06493 whole entry): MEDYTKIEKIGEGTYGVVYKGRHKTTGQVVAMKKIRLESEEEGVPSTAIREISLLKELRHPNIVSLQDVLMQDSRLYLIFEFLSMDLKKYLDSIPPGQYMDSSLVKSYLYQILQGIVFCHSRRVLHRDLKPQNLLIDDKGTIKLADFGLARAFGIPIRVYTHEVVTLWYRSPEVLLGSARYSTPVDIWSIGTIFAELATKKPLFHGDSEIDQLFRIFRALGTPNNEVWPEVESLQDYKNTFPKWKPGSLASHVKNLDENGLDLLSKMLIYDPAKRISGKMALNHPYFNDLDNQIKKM
Sequence of CDK1/Cyclin E (P24864 whole entry, further chain): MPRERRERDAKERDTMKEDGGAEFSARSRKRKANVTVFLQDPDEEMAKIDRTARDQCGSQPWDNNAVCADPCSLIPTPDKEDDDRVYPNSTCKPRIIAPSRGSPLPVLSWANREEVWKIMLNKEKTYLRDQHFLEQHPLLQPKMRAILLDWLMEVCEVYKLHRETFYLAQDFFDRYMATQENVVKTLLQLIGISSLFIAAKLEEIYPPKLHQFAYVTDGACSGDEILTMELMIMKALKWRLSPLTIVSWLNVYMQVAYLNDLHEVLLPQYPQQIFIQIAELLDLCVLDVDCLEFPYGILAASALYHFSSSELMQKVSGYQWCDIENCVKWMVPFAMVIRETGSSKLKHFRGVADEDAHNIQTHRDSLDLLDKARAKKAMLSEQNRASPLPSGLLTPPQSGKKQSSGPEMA
Sequence of serum albumin (P02768 whole entry): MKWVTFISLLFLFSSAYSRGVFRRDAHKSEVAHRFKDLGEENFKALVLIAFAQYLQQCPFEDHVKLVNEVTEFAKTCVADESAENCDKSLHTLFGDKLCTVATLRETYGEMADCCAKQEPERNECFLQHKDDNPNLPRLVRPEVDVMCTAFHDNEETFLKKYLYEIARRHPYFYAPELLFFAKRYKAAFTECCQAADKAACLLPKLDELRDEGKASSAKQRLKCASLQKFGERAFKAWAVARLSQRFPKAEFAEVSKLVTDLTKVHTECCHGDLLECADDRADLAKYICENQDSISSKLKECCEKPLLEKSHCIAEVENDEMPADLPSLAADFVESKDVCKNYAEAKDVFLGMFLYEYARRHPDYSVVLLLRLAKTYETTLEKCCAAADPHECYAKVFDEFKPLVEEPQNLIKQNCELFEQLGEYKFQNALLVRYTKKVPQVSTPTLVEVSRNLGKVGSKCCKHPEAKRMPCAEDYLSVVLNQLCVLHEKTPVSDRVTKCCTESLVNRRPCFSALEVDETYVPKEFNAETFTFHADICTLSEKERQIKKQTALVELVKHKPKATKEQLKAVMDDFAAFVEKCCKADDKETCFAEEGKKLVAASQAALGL

**Q.** With `CN1CC[C@H](c2c(O)cc(O)c3c(=O)cc(/C=C/c4c(Cl)cccc4Cl)oc23)[C@H](O)C1` as the molecule, how does the inhibition [1] read?
**A.** Its inhibition is 90%.

**Q.** What about the IC50 [2] of the same molecule?
**A.** Its IC50 is 0.0155 to 0.016 µM.

**Q.** And the IC50 [3]?
**A.** Its IC50 is 0.0759 µM.

**Q.** And the IC50 [4]?
**A.** Its IC50 is 0.199 µM.

**Q.** And the IC50 [5]?
**A.** Its IC50 is 0.711 µM.

**Q.** And the IC50 [6]?
**A.** Its IC50 is > 50 µM.

**Q.** What about the GI50 [7] of the same molecule?
**A.** Its GI50 is 4 µM.

**Q.** What about the GI50 [8] of the same molecule?
**A.** The GI50 was 0.3 µM.

**Q.** And the GI50 [9]?
**A.** Its GI50 is 4 µM.

**Q.** And the GI50 [10]?
**A.** Its GI50 is 8 µM.

**Q.** What about the GI50 at 48 h [11] of the same molecule?
**A.** Its GI50 at 48 h is 18 µM.

**Q.** What about the GI50 at 48 h [12] of the same molecule?
**A.** Its GI50 at 48 h is 22 µM.

**Q.** What about the Activity [13] of the same molecule?
**A.** The Activity was 48%.

**Q.** And the Activity [14]?
**A.** Its Activity is “Active”.

**Q.** And the Activity [15]?
**A.** The Activity was “Active”.

**Q.** And the remaining at 24 h, 120 ug/ml [16]?
**A.** The remaining at 24 h, 120 ug/ml was 100%.

**Q.** What about the remaining at 8 h [17] of the same molecule?
**A.** Its remaining at 8 h is 100%.

**Q.** And the remaining at 8 h [18]?
**A.** The remaining at 8 h was 94%.

**Q.** And the fraction unbound at 5 h, 3 µM [19]?
**A.** The fraction unbound at 5 h, 3 µM was 0.033.

**Q.** And the fraction unbound [20]?
**A.** Its fraction unbound is 0.033.

**Q.** What about the fraction unbound [21] of the same molecule?
**A.** Its fraction unbound is 0.017.

**Q.** And the IC50 [22]?
**A.** The IC50 was > 20 µM.

**Q.** And the half-life at 100 µM [23]?
**A.** Its half-life at 100 µM is > 30 min.

**Q.** And the microsomal CLint at 100 µM [24]?
**A.** The microsomal CLint at 100 µM was 54.8 µL/min/mg.

**Q.** And the CLint [25]?
**A.** The CLint was 16 µL/min/mg.

**Q.** And the CLint [26]?
**A.** The CLint was 45 µL/min/mg.

**Q.** What about the half-life [27] of the same molecule?
**A.** The half-life was 279 min.

**Q.** And the AUC(0-inf) [28]?
**A.** Its AUC(0-inf) is 4.4 µM·h.

**Q.** And the Tmax [29]?
**A.** The Tmax was 32.4 min.

**Q.** What about the Cmax [30] of the same molecule?
**A.** The Cmax was 900 nM.

**Q.** What about the inhibition in vivo at 100 mg/kg [31] of the same molecule?
**A.** Its inhibition in vivo at 100 mg/kg is 39%.

**Q.** What about the Activity [32] of the same molecule?
**A.** The Activity was “Non-Toxic”.

**Q.** What about the Activity [33] of the same molecule?
**A.** The Activity was “Non-Toxic”.

**Q.** And the Activity [34]?
**A.** Its Activity is “Non-Toxic”.

**Q.** And the Activity [35]?
**A.** The Activity was “Non-Toxic”.

**Q.** What about the Activity [36] of the same molecule?
**A.** The Activity was “Non-Toxic”.
